One data set deals with CCRF-CEM. Kind of data set: Cytostatic activity against human CCRF-CEM cells. The data set is classed as ADME, cell-based.
Data set [1] is described as follows: Inhibition of Plasmodium falciparum recombinant HGPRT expressed in Escherichia coli using Prib-PP as substrate by spectrophotometric assay in presence of guanine. The procedure, abridged:
(§1)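 Continuous spectrophotometric assay at 25 °C in 0.1 M Tris-HCl, 10 mM MgCl₂, pH 7.4. PRib-PP is the variable substrate. Guanine is held fixed at a saturating 60 μM. Values are apparent Ki, since only one concentration of the second substrate was used. Each was calculated from Km(app) = Km(1 + [I]/Ki(app)).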

In another data set the test system is HL-60. In words: Cytostatic activity against human HL60 cells. Format: ADME, cell-based.
A short description of data set [2]: Cytotoxicity against cat CRFK cells. Format: cell-based, Felis catus.
The next data set relates to L1210. Kind of data set: Cytostatic activity against mouse L1210 cells. The data set is classed as ADME, cell-based.
A short description of data set [3]: Cytotoxicity african green monkey Vero cells. Format: cell-based. Conditions: chlorocebus sabaeus.
Data set [4] concerns the target T1, Hypoxanthine-guanine phosphoribosyltransferase (Homo sapiens, UniProt P00492).
T1 sequence (P00492 whole entry): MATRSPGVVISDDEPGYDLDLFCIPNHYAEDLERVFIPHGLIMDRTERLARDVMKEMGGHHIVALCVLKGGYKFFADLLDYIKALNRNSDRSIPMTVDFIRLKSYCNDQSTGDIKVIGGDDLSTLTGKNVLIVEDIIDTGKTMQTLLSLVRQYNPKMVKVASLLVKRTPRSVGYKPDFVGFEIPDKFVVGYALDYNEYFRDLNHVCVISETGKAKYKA
Kind of data set: Inhibition of human HGPRT using Prib-PP as substrate by spectrophotometric assay in presence of guanine. Summed up:
as §1

Data set [5] is described as follows: Inhibition of Plasmodium vivax HGPRT using Prib-PP as substrate by spectrophotometric assay in presence of guanine. The procedure, abridged: as §1
A short description of data set [6]: Cytostatic activity against human HeLaS3 cells. Conditions: hela s3. The data set is classed as ADME, cell-based.
A short description of data set [7]: Cytotoxicity against human HEL cells. Format: cell-based.

Molecules are shown by their SMILES. In brackets after ≈: the same amount, converted by molar mass. Some results are limits rather than exact numbers.

As for `CCOC(=O)CN(CCn1cnc2c(=O)[nH]c(N)nc21)CCP(=O)(O)O`, the Activity result (with CCRF-CEM; in the data set with HL-60; with L1210; in data set [6]) was “Non-toxic” each time. The Ki in data set [1] worked out at 1.7 µM; in [4] it was 0.1 µM; in data set [5] it was 1.5 µM. The CC50 in data set [2], in [3] and in [7] was > 100 µg/mL in each case.

Consider `COC(=O)CCN(CCn1cnc2c(=O)[nH]c(N)nc21)CCP(=O)(O)O`, for which the Activity entry (with CCRF-CEM; with HL-60; in the data set on L1210; in data set [6]) was “Non-toxic” each time. Moreover, the values for the Ki in [1], in data set [4] and in [5] were 0.1 µM, 0.5 µM and 4 µM, respectively. The CC50 in data set [2], in data set [3] and in data set [7] was > 100 µg/mL throughout.

`Nc1nc2c(ncn2CCNCCP(=O)(O)O)c(=O)[nH]1`: the Activity entry (with CCRF-CEM; with HL-60; in the data set with L1210; in data set [6]) was “Non-toxic” throughout. Also, the Ki came to 16 µM in data set [1] and 11 µM in [5]. The CC50 in [7] was > 100 µg/mL.

As for `O=c1[nH]cnc2c1ncn2CCNCCP(=O)(O)O`, the Activity entry (in the data set with CCRF-CEM; in the data set on HL-60; in the data set with L1210; in data set [6]) was “Non-toxic” throughout. For the same compound, the values for the Ki in data set [1] and in data set [5] were ≥ 200 µM and ≥ 250 µM, respectively. The CC50 in [7] is > 100 µg/mL.

As for `Nc1nc2c(ncn2CCN(CCCC(=O)O)CCP(=O)(O)O)c(=O)[nH]1`, the Activity result (in the data set on CCRF-CEM; in the data set on HL-60; in the data set on L1210; in [6]) was “Non-toxic” each time. Moreover, the CC50 in data set [2], in data set [3] and in data set [7] was > 100 µg/mL throughout. The Ki in data set [4] is 0.1 µM; in data set [5] it was 25 µM.

Consider `Nc1nc2c(ncn2CCN(CCC(=O)O)CCP(=O)(O)O)c(=O)[nH]1`, for which the Activity entry (in the data set with CCRF-CEM; in the data set with HL-60; in the data set with L1210; in [6]) was “Non-toxic” each time. Besides, the Ki in [1] worked out at 0.2 µM; in [4] it was 0.15 µM; in data set [5] it was 0.05 µM. The CC50 in data set [2], in data set [3] and in data set [7] was > 100 µg/mL throughout.

Regarding `O=C(O)CCCN(CCn1cnc2c(=O)[nH]cnc21)CCP(=O)(O)O`, the Activity entry (in the data set on CCRF-CEM; in the data set on HL-60; in the data set on L1210; in data set [6]) was “Non-toxic” throughout. For the same compound, the Ki in [1] was ≥ 210 µM; in data set [4], 5.4 µM; in [5] it was 1.6 µM. Moreover, the CC50 in data set [2], in data set [3] and in [7] was > 100 µg/mL each time.

In the case of `COC(=O)CCCN(CCn1cnc2c(=O)[nH]cnc21)CCP(=O)(O)O`, the Activity entry (in the data set with CCRF-CEM; in the data set with HL-60; with L1210; in data set [6]) was “Non-toxic” in each case. Besides, the Ki was ≥ 220 µM in data set [1], 22 µM in data set [4] and > 250 µM in data set [5]. Also, the half-maximal cytotoxic concentration (CC50) in data set [2], in [3] and in [7] was > 100 µg/mL in each case.

Regarding `N#CCN(CCn1cnc2c(=O)[nH]cnc21)CCP(=O)(O)O`, the Activity entry (with CCRF-CEM; in the data set on HL-60; with L1210; in [6]) was “Non-toxic” in each case. The Ki in data set [1] is ≥ 250 µM; in data set [4], 35 µM; in data set [5], 47 µM. The CC50 in [2], in [3] and in data set [7] was > 100 µg/mL each time.

Consider `O=C(O)CN(CCn1cnc2c(=O)[nH]cnc21)CCP(=O)(O)O`, for which the Activity entry (in the data set on CCRF-CEM; with HL-60; in the data set with L1210; in [6]) was “Non-toxic” in each case. The CC50 in [2], in data set [3] and in data set [7] was > 100 µg/mL in each case. Also, the Ki is 32 µM in data set [4] and 178 µM in [5].

Consider `N#CCCCN(CCn1cnc2c(=O)[nH]c(N)nc21)CCP(=O)(O)O`, for which the Activity result (in the data set on CCRF-CEM; in the data set on HL-60; in the data set on L1210; in data set [6]) was “Non-toxic” in each case. In addition, the Ki in [1] was 4 µM; in data set [4] it was 0.6 µM; in [5] it was 8 µM. Moreover, the CC50 in data set [2], in data set [3] and in data set [7] was > 100 µg/mL in each case.

As for `N#CCCCN(CCn1cnc2c(=O)[nH]cnc21)CCP(=O)(O)O`, the Activity entry (with CCRF-CEM; with HL-60; with L1210; in data set [6]) was “Non-toxic” each time. The results for the Ki in data set [1], in [4] and in data set [5] were 6 µM, 29 µM and > 230 µM, respectively. Further, the CC50 in data set [2], in data set [3] and in data set [7] was > 100 µg/mL each time.

`CCOC(=O)CN(CCn1cnc2c(=O)[nH]cnc21)CCP(=O)(O)O`: the Activity entry (with CCRF-CEM; with HL-60; in the data set with L1210; in [6]) was “Non-toxic” in each case. Moreover, the Ki in [1] worked out at 1.9 µM; in [4], 2.6 µM; in data set [5], 11 µM. In addition, the CC50 in data set [2], in [3] and in data set [7] was > 100 µg/mL in each case.

`O=c1[nH]cnc2c1ncn2CCN(CCP(=O)(O)O)CCP(=O)(O)O`: the Activity entry (in the data set with CCRF-CEM; with HL-60; in the data set with L1210; in data set [6]) was “Non-toxic” throughout. Besides, the CC50 in data set [2], in data set [3] and in [7] was > 100 µg/mL in each case. The figures for the Ki in data set [4] and in data set [5] were 3 µM and 13 µM, respectively.

With `N#CCN(CCn1cnc2c(=O)[nH]c(N)nc21)CCP(=O)(O)O`, the Activity entry (in the data set on CCRF-CEM; in the data set on HL-60; in the data set on L1210; in data set [6]) was “Non-toxic” throughout. Further, the CC50 in data set [2] is > 100 µg/mL; in data set [3], > 100 µg/mL; in [7], 53 µg/mL (≈ 155 µM).

For `Nc1nc2c(ncn2CCN(CCO)CCP(=O)(O)O)c(=O)[nH]1`, the Activity result (in the data set on CCRF-CEM; with HL-60; in the data set with L1210; in data set [6]) was “Non-toxic” throughout. Moreover, the Ki in [1] was 0.2 µM; in [4], 0.07 µM; in data set [5], 1.4 µM. The CC50 in data set [7] was > 100 µg/mL.

(Values after ChEMBL document CHEMBL2150991, “Synthesis of novel N-branched acyclic nucleoside phosphonates as potent and selective inhibitors of human, Plasmodium falciparum and Plasmodium vivax 6-oxopurine phosphoribosyltransferases” (J Med Chem, 2012).)
